Reference: ChEMBL document CHEMBL4196102, “Yeast Chemogenomic Profiling Reveals Iron Chelation To Be the Principle Cell Inhibitory Mode of Action of Gossypol” (J Med Chem, 2018)
Activity calls are given as the source filed them. The rule behind the calls is not given here.

What was measured:
Assay type in all cases: functional, organism-based
[1] = system: Saccharomyces cerevisiae; assay: Growth inhibition of Saccharomyces cerevisiae harboring FTR1 deletion mutant at 400 uM measured for 11 hrs by HOP assay
Procedure, shortened: (§1)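 Pooled homozygous (HOP) or heterozygous (HIP) deletion collections were profiled at 400 µM in two independent experiments, with strain sensitivity read from barcode abundance. Hits were retested as individual log-phase strains in YPD with serial compound dilutions, start OD600 0.01 and 2% DMSO. OD600 was read at 11 h and fitted by logistic regression against HO/YDL227C as wild-type reference.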

[2] = system: Saccharomyces cerevisiae; assay: Growth inhibition of Saccharomyces cerevisiae harboring FET3 deletion mutant at 400 uM measured for 11 hrs by HOP assay; procedure, shortened: as §1
[3] = system: Saccharomyces cerevisiae; assay: Growth inhibition of Saccharomyces cerevisiae harboring CCC2 deletion mutant at 400 uM measured for 11 hrs by HOP assay; procedure, shortened: as §1
[4] = system: Saccharomyces cerevisiae; assay: Growth inhibition of Saccharomyces cerevisiae harboring GEF1 deletion mutant at 400 uM measured for 11 hrs by HOP assay; procedure, shortened: as §1
[5] = system: Saccharomyces cerevisiae; assay: Growth inhibition of wild type Saccharomyces cerevisiae BY4743 at 500 uM measured for 15 hrs in presence of Fe2+
[6] = system: Saccharomyces cerevisiae; assay: Growth inhibition of Saccharomyces cerevisiae harboring GRX6 deletion mutant at 400 uM measured for 11 hrs by HOP assay; procedure, shortened: as §1
[7] = system: Saccharomyces cerevisiae; assay: Growth inhibition of Saccharomyces cerevisiae harboring PIB2 deletion mutant at 400 uM measured for 11 hrs by HIP assay; procedure, shortened: as §1
[8] = system: Saccharomyces cerevisiae; assay: Growth inhibition of wild type Saccharomyces cerevisiae BY4743 at 100 uM measured for 15 hrs in presence of Fe2+

Row | Compound | growth inhibition (GI) [1] | growth inhibition (GI) [2] | growth inhibition (GI) [3] | growth inhibition (GI) [4] | growth inhibition (GI) [5] | growth inhibition (GI) [6] | growth inhibition (GI) [7] | growth inhibition (GI) [8]
1 | Cc1cc2c(C(C)C)c(O)c(O)c(C=O)c2c(O)c1-c1c(C)cc2c(C(C)C)c(O)c(O)c(C=O)c2c1O | Active | Active | Active | Active | inactive | Active | inactive | 
2 | O=C(O)c1ccc(-n2nc(-c3ccccc3O)nc2-c2ccccc2O)cc1 |  | Active |  | inactive |  |  |  | inactive
